Measured values pooled from the literature.
Target: Serine/threonine-protein kinase 17A (STK17A, Homo sapiens, UniProt Q9UEE5)
Residues used in one study (Q9UEE5 1-414): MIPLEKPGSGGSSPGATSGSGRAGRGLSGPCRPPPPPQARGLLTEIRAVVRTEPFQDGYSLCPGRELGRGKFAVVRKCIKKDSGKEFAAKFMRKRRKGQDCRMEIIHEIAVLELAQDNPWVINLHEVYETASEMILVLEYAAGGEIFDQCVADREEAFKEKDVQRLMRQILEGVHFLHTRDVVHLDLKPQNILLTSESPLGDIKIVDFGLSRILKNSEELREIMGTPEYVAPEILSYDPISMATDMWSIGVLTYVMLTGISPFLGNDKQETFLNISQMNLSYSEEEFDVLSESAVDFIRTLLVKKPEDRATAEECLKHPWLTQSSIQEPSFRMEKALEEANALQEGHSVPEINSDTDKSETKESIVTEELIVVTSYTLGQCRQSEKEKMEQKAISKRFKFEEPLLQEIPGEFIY

SMILES	assay	conditions	remaining binding [%]
Cc1c(C(=O)O)cc(-c2ccc(C3CCNCC3)cc2)c2ccc(-c3ccc(C(F)(F)F)cc3)cc12	cell-free assay, competition with immobilised ligand	1 µM	99
Cc1cnc(Nc2ccc(C(=O)N3CCC(N4CCCC4)CC3)cc2)nc1-c1cc2ccccc2s1	binding, competition with immobilised ligand	1 µM	0.1
COc1cc(-c2cn(C3CCc4c(F)cccc4N(CC(F)(F)F)C3=O)nn2)ccc1-n1cnc(C)c1 (stereo not shown)	cell-free assay, competition with immobilised ligand	1 µM	100
CCN1CCN(Cc2ccc(C(=O)Nc3ccc(C)c(Oc4ccc5c(c4)CC(=O)N5)c3)cc2C(F)(F)F)CC1	binding, competition with immobilised ligand	1 µM	100
C[C@@]1(Cc2ccc(C#N)cc2)C(=O)N(c2cc(Cl)cc(Cl)c2)c2ncc(C(=O)NC3(c4nc(C5CCC5)no4)CC3)n21	cell-free assay, competition with immobilised ligand	1 µM	91
COc1ncc2cc3ccccc3nc2c1C#N	cell-free assay, competition with immobilised ligand	5 µM	100
CNC(=O)[C@@H]1CC[C@@H](n2c(-c3ccc4cnccc4c3)nc3ccc(C(=O)NCc4cccc(C(N)=O)c4)cc32)C1	binding, competition with immobilised ligand	1 µM	100
O=C(NCC1CCOCC1)c1n[nH]cc1NC(=O)c1c(F)cccc1F	binding, competition with immobilised ligand	1 µM	94
CN(C)c1nccc(-c2cnn3ncccc23)n1	binding	1 µM	76
O=C(c1ccc(Nc2ncc(Cl)c(-c3ccc(Cl)s3)n2)cc1)N1CCC(N2CCCC2)CC1	binding, competition with immobilised ligand	1 µM	0.8
CN(C)c1nccc(-c2cnc3ncccn23)n1	binding	1 µM	100
c1ccc(N2CCN(Cc3nc4ccccc4[nH]3)CC2)nc1	cell-free assay, competition with immobilised ligand	1 µM	100
CN(CCCC(F)(F)F)c1nccc(-c2cnn3ncccc23)n1	binding	1 µM	100
C[C@@H](c1ccc(-n2cnc3c(N)ncnc32)cc1)N1CCc2nn(C)c(Cc3ccccc3)c2C1=O	binding, competition with immobilised ligand	0.1 µM	91
N[C@@H]1CCN(c2nccc(-c3cnn4ncccc34)n2)C1	binding	1 µM	100
O=C(c1ccc(Nc2nccc(-c3cc4ccccc4s3)n2)cc1)N1CCC(N2CCCC2)CC1	binding, competition with immobilised ligand	1 µM	0.3
F[C@@H]1CCN(c2nccc(-c3cnn4ncccc34)n2)C1	binding	1 µM	100
COc1cnc(Nc2cccc(S(N)(=O)=O)c2)nc1N1CCN(c2ccccc2)C(=O)C1	binding, competition with immobilised ligand	1 µM	98
C[C@H]1CCN(c2nccc(-c3cnn4ncccc34)n2)C1	binding	1 µM	13
C[C@H](c1cccc(C#N)c1)n1cc(Cl)cc(C(N)=O)c1=N	cell-free assay, competition with immobilised ligand	1 µM	85
c1cnn2ncc(-c3ccnc(N4CCC45COC5)n3)c2c1	binding	1 µM	100
Cn1nc(C(=O)NCc2ccc(C(=O)O)cc2)cc1-c1ccc2[nH]ccc2c1	cell-free assay, competition with immobilised ligand	0.1 µM	92
